A word on the viability: it is a read-out of living cells in per cent, often relative to untreated cells. The inhibition is the change of the read-out against control, counted positive when it falls.

Test [1] in a line: OD615 S. cerevisiae growth inhibition, permissive medium, pilot counter-assay, permissive growth control for S. cerevisiae lifespan shortening project (AID 705;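 active = growth inhibition above 25% in both replicates, a cutoff set 3 SD above the mean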). As to conditions: OD615, 24 h, at 10 µM, stronger effect = higher value. The gist of the method:
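Test system: Saccharomyces cerevisiae strain carrying genetically modified DeaD replicative-lifespan system; buffer or medium: SC raffinose/galactose permissive medium; dosing: one dose 10 µM, DMSO 0.25% final; times: 24 h exposure, 30 °C; measured by: OD at 615 nm; read-out basis: growth inhibition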

A short description of test [2]: Restrictive medium S. cerevisiae growth inhibition, OD615, pilot screen of yeast lifespan reduction project, restrictive growth control (AID 706;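 active = growth inhibition above a set limit, 3 SD over mean compound inhibition, in both replicates, cut at about 43% in these data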;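 also: modified DeaD lifespan yeast strain shifted to restrictive glucose medium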). The settings on record: OD615, 48 h, at 10 µM, stronger effect = higher value. Put shortly:
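material = engineered S. cerevisiae DeaD strain | buffer or medium = glucose-based CSMM-D restrictive medium | dosing = one concentration, 10 µM final, 0.25% DMSO | schedule = 4 h pre-growth plus 48 h compound exposure, 30 °C | detection = OD615 absorbance reading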

Test [3] can be described thus: viability gain of MRP-1-high H69AR cells under doxorubicin, pilot screen, MRP-1 activator project, CellTiter-Glo, duplicate (AID 807;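 active = viability increase at or above a cutoff of the median across tested compounds plus 3 SD, cut at about 8.5% in these data, passing the limit was not always enough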;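 also: compound pretreatment 18-22 h then 72 h combined with doxorubicin; 0% = doxorubicin alone and 100% = vehicle without doxorubicin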). As to conditions: H69AR viability with doxorubicin, CellTiter-Glo luminescence; at 10 µM; stronger effect = higher value. Background: In ATP-based viability assays light output follows the ATP content of the culture.
The nature of test [4]: growth suppression of beta-catenin knockout HCT116, pilot screen, human colon tumor cells (AID 823;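 active = cell viability at or below a set limit in both duplicate runs, the limit being the all-compound median minus 4 SD, cut at about 23% in these data, passing the limit was not always enough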;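 also: 0% = wells killed by 20 µM Hyamine and 100% = untreated DMSO cell wells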). As to conditions: CellTiter-Glo, 60 h, at 10 µM, stronger effect = lower value.
Test [5] in a line: growth suppression of PTEN-deleted HCT116, pilot screen, cell-based, HCT116 clonal line, CellTiter-Glo (AID 824).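 Also: 0% = 20 µM Hyamine control and 100% = vehicle cell control.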 The settings on record: 60 h, at 10 µM, stronger effect = lower value.
A short description of test [6]: inhibitors of the yeast RAM network, pilot screen, dse1pr::URA3 reporter, 5-FOA selection (AID 869;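 active = inhibition over a set limit, the all-compound mean plus 3 SD, in both replicate runs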;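 also: 0% = DMSO wells with no growth and 100% = 10 µM 1-NA-PP1 with full growth; RAM network block rescues cells from 5-FOA so hits raise OD615 growth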). As to conditions: S. cerevisiae dse1pr::URA3 5-FOA growth, OD615, 2 d; at 10 µM; stronger effect = higher value; strain carries analog-sensitive mutant Cbk1 kinase.
Test [7] in a line: RAM signaling pathway blockade in yeast – S. cerevisiae, Pdr1DBD-CYC8 efflux-inhibited sensitized strain, primary screen (AID 1298;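 active = RAM network inhibition above 8.4% in each of two replicates, 3 SD over the compound average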;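 also: 0% = DMSO untreated cells without growth and 100% = 10 µM 1-NA-PP1 full growth; higher means more yeast growth rescued from 5-FOA killing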). As to conditions: S. cerevisiae cbk1-as DSE1-URA3 strain, 5-FOA growth OD615, 2 d; at 50 µM; stronger effect = higher value.

Results filed as inconclusive are left out. The source made the active and inactive calls.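 The calls were made as follows, unless noted: active = viability at or below 27.92% in each of two runs, the all-compound median minus 4 SD; inconclusive = no clear call, values can overlap the other calls; inactive = the rest.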

As to `C=CCSC1=N/C(=C\c2ccsc2)C(=O)S1`, the growth inhibition in test [1] is 7.03% (inactive); in test [2] it was 27.8% (inactive). For the same compound, the viability increase in test [3] was -2.48% (inactive). Also, the viability in test [4] was 98.1% (inactive); in test [5], 93% (inactive). Besides, in test [6], the inhibition was 0.475% (inactive). Besides, the RAM network inhibition in test [7] was 0.97% (inactive).
In the case of `O=C(Nc1nc(-c2ccccn2)cs1)c1ccc(Cl)s1`, the figures for the growth inhibition in test [1] and in test [2] were 94.1% (active) and 96.8% (active), respectively. The viability increase in test [3] was -8.93% (inactive). For the same compound, the viability in test [4] was 10.6% (active); in test [5], 22.1% (active). Further, the inhibition in test [6] is -1.18% (inactive). Besides, the RAM network inhibition in test [7] is -2.58% (inactive).
In the case of `CC(=O)N1CCc2cc(C(=O)CN3CCC(C)CC3)ccc21`, the values for the growth inhibition in test [1] and in test [2] were -5.91% (inactive) and -4.73% (inactive), respectively. Further, the viability increase in test [3] is -2.46% (inactive). In addition, the figures for the viability in test [4] and in test [5] were 104% (inactive) and 93.6% (inactive), respectively. The inhibition in test [6] is 1.56% (inactive). Further, the RAM network inhibition in test [7] was 7.51% (inactive).
As for `CCN(CC)c1ccc(NC(=O)C2CC3CCC2C3)cc1` (stereo not given), the growth inhibition is -9.15% (inactive) in test [1] and -4.45% (inactive) in test [2]. Besides, the viability increase in test [3] is 1.44% (inactive). The viability in test [4] was 69.6% (inactive); in test [5] it was 80.6% (inactive). The inhibition in test [6] was 1.14% (inactive). Besides, the RAM network inhibition in test [7] was 6.6% (inactive).
`CCOC(=O)c1nn(-c2ccc3c(c2)CCN3C(C)=O)cc1O`: the growth inhibition in test [1] is -3.56% (inactive); in test [2], -5.95% (inactive). For the same compound, the viability increase in test [3] was -1.4% (inactive). For the same compound, the viability in test [4] was 101% (inactive); in test [5], 92.7% (inactive). Also, in test [6], the inhibition is 0.375% (inactive). Further, the RAM network inhibition in test [7] was 3.05% (inactive).
With `O=C1c2oc3ccc(F)cc3c(=O)c2C(c2ccc(F)cc2)N1CCCN1CCOCC1` (stereo not given), the growth inhibition in test [1] is -1.14% (inactive); in test [2], 6.59% (inactive). Also, in test [3], the viability increase is 0.11% (inactive). Moreover, the viability in test [4] is 106% (inactive); in test [5] it was 97.5% (inactive). The inhibition in test [6] was 1.92% (inactive). Also, in test [7], the RAM network inhibition is -0.47% (inactive).
Consider `CC(C)c1nnc(NC(=O)CN2C(=O)c3ccccc3C2=O)s1`, for which the growth inhibition in test [1] was -5.71% (inactive); in test [2], -6.92% (inactive). The viability increase in test [3] was -1.95% (inactive). In addition, the figures for the viability in test [4] and in test [5] were 96.3% (inactive) and 89.1% (inactive), respectively. Further, the inhibition in test [6] was 1.61% (inactive). Moreover, the RAM network inhibition in test [7] is 3.84% (inactive).
As to `CN1CCN(C(=O)c2cc3c(s2)-c2ccccc2S(=O)(=O)C3)CC1`, the growth inhibition in test [1] is -2.05% (inactive); in test [2], -0.515% (inactive). Also, the viability increase in test [3] was -1.76% (inactive). In addition, the viability was 103% (inactive) in test [4] and 98.5% (inactive) in test [5]. Also, the inhibition in test [6] is 1.8% (inactive). Also, the RAM network inhibition in test [7] was 0.72% (inactive).
In the case of `Cc1ccccc1Cn1c(CN2CCN(c3ccc(F)cc3)CC2)nc2c1c(=O)n(C)c(=O)n2C`, the growth inhibition in test [1] is -12.2% (inactive); in test [2] it was -17.1% (inactive). In addition, the viability increase in test [3] is -3.7% (inactive). Also, the viability was 94.4% (inactive) in test [4] and 92.2% (inactive) in test [5]. Besides, the inhibition in test [6] was 2.51% (inactive). In test [7], the RAM network inhibition was 7.93% (inactive).
In the case of `CN(C)c1nc(N)nc(-c2ccco2)n1`, the growth inhibition in test [1] was 3.19% (inactive); in test [2], 14.2% (inactive). In addition, the viability increase in test [3] is 0.01% (inactive). Further, the viability in test [4] is 93.7% (inactive); in test [5] it was 103% (inactive). Further, the inhibition in test [6] is 0.535% (inactive). For the same compound, the RAM network inhibition in test [7] was 0.21% (inactive).
With `Cc1nc2sc(C(c3ccc(Cl)cc3)N3CCN(CCO)CC3)c(O)n2n1` (stereo not given), the growth inhibition in test [1] is 7.67% (inactive); in test [2], 4.92% (inactive). Also, in test [3], the viability increase is -2.42% (inactive). Besides, the viability is 97% (inactive) in test [4] and 90.2% (inactive) in test [5]. In test [6], the inhibition is 1.82% (inactive). The RAM network inhibition in test [7] is 1.58% (inactive).
`COC(=O)CSC1=C(C#N)C(c2ccc(C(C)C)cc2)CC(=O)N1` (stereo not given): the growth inhibition is -0.135% (inactive) in test [1] and -3.29% (inactive) in test [2]. The viability increase in test [3] is 0.86% (inactive). The values for the viability in test [4] and in test [5] were 89.8% (inactive) and 89.3% (inactive), respectively. In addition, in test [6], the inhibition is 3.04% (inactive). Besides, the RAM network inhibition in test [7] was 4.09% (inactive).
In the case of `O=C(O)c1c2c(nc3ccc(S(=O)(=O)N4CCC(C(=O)N5CCCCC5)CC4)cc13)CCCC2`, the growth inhibition in test [1] is -3.06% (inactive); in test [2], -3.51% (inactive). For the same compound, the viability increase in test [3] is 0.51% (inactive). The viability is 97.3% (inactive) in test [4] and 92.8% (inactive) in test [5]. In test [6], the inhibition was 0.79% (inactive). Besides, the RAM network inhibition in test [7] is 1.98% (inactive).
Take `CCC(=O)Nc1ccc(S(=O)(=O)N2CCc3ccccc3C2)cc1`: the growth inhibition in test [1] was -7.58% (inactive); in test [2] it was -3.42% (inactive). In addition, the viability increase in test [3] was -3.43% (inactive). The viability in test [4] is 89.1% (inactive); in test [5], 90.1% (inactive). Besides, the inhibition in test [6] was 0.395% (inactive). Also, in test [7], the RAM network inhibition was 10% (inactive).
Regarding `CC(=O)Nc1ccc(S(=O)(=O)N2CCN(c3nc(NC4CCCC4)c4ccccc4n3)CC2)cc1`, the growth inhibition in test [1] was 0.72% (inactive); in test [2] it was -1.39% (inactive). In addition, the viability increase in test [3] is -8.11% (inactive). In addition, the figures for the viability in test [4] and in test [5] were 1.42% (active) and 1.7% (active), respectively. Further, the inhibition in test [6] was 1.15% (inactive). Also, in test [7], the RAM network inhibition is 3.62% (inactive).

For the origin of these results see PubChem BioAssay.
